14 molecules from ChEMBL document CHEMBL1139357, “Synthesis and anti-hepatitis B virus and anti-hepatitis C virus activities of 7-deazaneplanocin A analogues in vitro” (J Med Chem, 2009) can be followed below.

pEC50, pIC50: −log10 of the molar value.

Data set [1] deals with Hepatitis C virus. The data set is described as follows: Antiviral activity against HCV in human Huh7 cells assessed as reduction of viral level after 5 days by RNA subgenomic replicon assay. In kind it is functional, organism-based, Hepacivirus hominis. To be noted: Huh-7, 120 h. In a few lines: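 Huh-7 clone B subgenomic replicon cells seeded at 3000/well, compounds added in duplicate at two dilutions right after seeding; 5 days at 37 °C, 5% CO2. Total RNA isolated; replicon RNA and rRNA control amplified by multiplex one-step real-time RT-PCR. Activity as ΔCt versus no-drug control; EC50/EC90 for 50%/90% reduction.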

The nature of data set [2]: Cytotoxicity against human Huh7 cells assessed as rRNA level after 5 days. The settings on record: huh-7, 120 h. It counts as cell-based. Summed up:
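Huh-7 cells carrying a subgenomic HCV replicon (clone B) were seeded at 3000 cells/well. Compound was added in duplicate at two dilutions right after seeding, then cells were incubated 5 days at 37 °C, 5% CO2. Total RNA was isolated, and replicon RNA and an rRNA internal control were co-amplified by one-step multiplex real-time RT-PCR.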

Data set [3] relates to Hepatitis B virus. The data set is described as follows: Antiviral activity against HBV in human HepG2(2.2.15) cells assessed as extracellular HBV virion DNA level after 24 hrs. The settings on record: HepG2 2.2.15, 24 h. It counts as functional, organism-based. Summed up: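 Confluent HBV-producing 2.2.15 cell cultures were given nine consecutive daily doses of compound. Extracellular HBV DNA was measured by quantitative blot hybridization 24 h after the last dose. Cytotoxicity was read by neutral red uptake 24 h after the last dose.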

Data set [4] is described as follows: Cytotoxicity against human HepG2(2.2.15) cells assessed as uptake of neutral red dye after 24 hrs. In kind it is cell-based. To be noted: HepG2 2.2.15, 24 h. In a few lines:
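2.2.15 cells, confluent, dosed daily for nine consecutive days; cytotoxicity by neutral red dye uptake 24 h after the last treatment.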

Data set [5] in a line: Cytotoxicity against ET cells at 20uM. In kind it is cell-based. In a few lines:
(§1)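 ET replicon cells seeded at 5000/well overnight without G418; serially diluted compound for 3 days; viability by tetrazolium-based CytoTox-1 proliferation assay. Four replicates; IC50 is the concentration cutting viability by 50%. Weak compounds given as percent of control at 20 µM.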

For data set [6], the system named is Hepatitis C virus. The data set is described as follows: Antiviral activity against HCV in ET cells assessed as activity of luciferase reporter at 20 uM by subgenomic RNA replicon assay. It counts as functional, Hepacivirus hominis. Summed up:
(§2)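 ET replicon cells (dicistronic HCV replicon with firefly luciferase, three adaptive mutations) seeded at 5000/well overnight in DMEM without G418; serial compound dilutions added, 3 days incubation, luciferase read by Steady-Glo. Four replicates per point; EC50 is 50% luciferase inhibition. Marginal actives given as percent inhibition versus control at 20 µM.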
A general note: Reporter assays use an easily measured gene product as a stand-in for the process of interest.

Data set [7] in a line: Cytotoxicity against ET cells. In kind it is cell-based. The settings on record: for pIC50: ET. Summed up:
as §1

Data set [8] has as its system Hepatitis C virus. The data set is described as follows: Antiviral activity against HCV in ET cells assessed as activity of luciferase reporter by subgenomic RNA replicon assay. It counts as functional, organism-based, Hepacivirus hominis. Summed up: as §2
The subject of data set [9] is Hepatitis B virus. The data set is described as follows: Antiviral activity against lamivudine-resistant HBV reverse transcriptase LM/reverse transcriptase MV double mutant in human Huh7 cells after 4 days by intracellular HBV DNA replication assay. It counts as functional, organism-based. To be noted: Huh-7, 96 h. In a few lines:
(§3)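 In a 5-day transient transfection assay, cells expressed wild-type or lamivudine- or adefovir-resistant HBV mutants. After 4 days of drug treatment, intracellular HBV DNA replication intermediates were quantified by Southern blot hybridization.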

Data set [10] relates to Hepatitis B virus. Description: Antiviral activity against adefovir-resistant HBV reverse transcriptase 236T mutant in human Huh7 cells after 4 days by intracellular HBV DNA replication assay. To be noted: Huh-7, 96 h. In kind it is functional, organism-based. Summed up:
as §3

Data set [11] has as its system Hepatitis B virus. Description: Antiviral activity against lamivudine-resistant wild type HBV in human Huh7 cells after 4 days by intracellular HBV DNA replication assay. It counts as functional, organism-based. The settings on record: Huh-7, 96 h. Summed up:
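Transient transfection of HBV into cells, 5-day assay; compounds applied for 4 days, then intracellular HBV DNA replication intermediates quantified by Southern blot hybridization to derive EC50.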

The subject of data set [12] is Hepatitis B virus. Description: Antiviral activity against lamivudine-resistant HBV reverse transcriptase 236T mutant in human Huh7 cells after 4 days by intracellular HBV DNA replication assay. The settings on record: Huh-7, 96 h. It counts as functional, organism-based. Summed up: as §3
Data set [13] has as its system Hepatitis B virus. The data set is described as follows: Antiviral activity against lamivudine-resistant HBV reverse transcriptase L180M mutant in human Huh7 cells after 4 days by intracellular HBV DNA replication assay. To be noted: Huh-7, 96 h. It counts as functional, organism-based. Summed up:
as §3

Data set [14] has as its system Hepatitis B virus. The data set is described as follows: Antiviral activity against lamivudine-resistant HBV reverse transcriptase M204I mutant in human Huh7 cells after 4 days by intracellular HBV DNA replication assay. It counts as functional, organism-based. To be noted: Huh-7, 96 h. Summed up:
as §3

Data set [15] has as its system Hepatitis B virus. Description: Antiviral activity against adefovir-resistant wild type HBV in human Huh7 cells after 4 days by intracellular HBV DNA replication assay. It counts as functional, organism-based. The settings on record: Huh-7, 96 h. Summed up:
as §3

Data set [16] concerns Hepatitis B virus. The data set is described as follows: Antiviral activity against lamivudine-resistant HBV reverse transcriptase M204V mutant in human Huh7 cells after 4 days by intracellular HBV DNA replication assay. In kind it is functional, organism-based. The settings on record: Huh-7, 96 h. In a few lines:
as §3

Data set [17] has as its system Hepatitis B virus. Description: Antiviral activity against adefovir-resistant HBV reverse transcriptase L180M mutant in human Huh7 cells after 4 days by intracellular HBV DNA replication assay. It counts as functional, organism-based. To be noted: Huh-7, 96 h. In a few lines: as §3
The subject of data set [18] is Hepatitis B virus. The data set is described as follows: Antiviral activity against adefovir-resistant HBV reverse transcriptase M204I mutant in human Huh7 cells after 4 days by intracellular HBV DNA replication assay. In kind it is functional, organism-based. To be noted: Huh-7, 96 h. Summed up: as §3
The test system of data set [19] is Hepatitis B virus. The data set is described as follows: Antiviral activity against adefovir-resistant HBV reverse transcriptase LM/reverse transcriptase MV double mutant in human Huh7 cells after 4 days by intracellular HBV DNA replication assay. In kind it is functional, organism-based. To be noted: Huh-7, 96 h. Summed up:
as §3

Data set [20] deals with Hepatitis B virus. Description: Antiviral activity against HBV in human HepG2(2.2.15) cells assessed as replication intermediates after 24 hrs. It counts as functional, organism-based. The settings on record: HepG2 2.2.15, 24 h. Summed up:
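Confluent 2.2.15 cultures in 96-well format given nine consecutive daily doses; HBV DNA quantified by blot hybridization 24 h after the last treatment.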

Data set [21] deals with Hepatitis B virus. Description: Antiviral activity against adefovir-resistant HBV reverse transcriptase M204V mutant in human Huh7 cells after 4 days by intracellular HBV DNA replication assay. It counts as functional, organism-based. To be noted: Huh-7, 96 h. Summed up: as §3
Data set [22] is described as follows: Selectivity index, EC50 for HCV to IC50 for ET cells. In kind it is functional. In a few lines: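 SI50 from ET replicon luciferase EC50 (3-day assay) and CytoTox-1 viability IC50, each averaged from four replicates.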

As a reminder, the pEC50 is the EC50 on a negative log10 scale, so that one unit is a factor of ten. The EC90 is the concentration needed for an effect of 90%. By CC50 is commonly meant the concentration at which the toxic effect on the cells reaches its halfway point. As to `C[C@@]1(O)[C@H](O)[C@@H](CO)O[C@H]1n1ccc(N)nc1=O`, in data set [1], the pEC50 was 5.46 and the EC90 turned out to be 11 µM. The CC50 in data set [2] was greater than 50 µM.

The pIC50 is the IC50 on a negative log10 scale, so that one unit is a factor of ten. Consider `N#Cc1cn([C@@H]2C=C(CO)[C@@H](O)[C@H]2O)c2ncnc(N)c12`, for which, in data set [3], the pEC50 is less than 5.00. Besides, the pIC50 in [4] was less than 3.52. The results for the Activity in data set [5] and in data set [6] were 103.3% and 0.5%, respectively.

For `Nc1ccn([C@@H]2O[C@H](CO)[C@@H](O)[C@]2(O)F)c(=O)n1`, in data set [1], the pEC50 is 5.77 and the EC90 stood at 5.3 µM. Further, the CC50 in [2] was greater than 50 µM.

In the case of `NC(=O)c1cn([C@@H]2C=C(CO)[C@@H](O)[C@H]2O)c2ncnc(N)c12`, the results for the pEC50 in data set [3] and in data set [8] were less than 5.00 and 5.74, respectively. Also, the pIC50 was 4.93 in data set [7] and 3.52 in [4].

For `Nc1ncnc2c1c(Br)cn2[C@@H]1C=C(CO)[C@@H](O)[C@H]1O`, the pEC50 is less than 5.00 in data set [3] and 4.78 in data set [8]. The negative logarithm of the IC50 (pIC50) in [7] was 4.38; in data set [4], less than 3.52.

As for `Nc1ncnc2c1c(F)cn2[C@@H]1C=C(CO)[C@@H](O)[C@H]1O`, in data set [3], the pEC50 was less than 5.00. Also, the Activity in data set [7] (et) came to 112.7%; in data set [6] it was 9.5%. The negative-log IC50 (pIC50) in data set [4] was less than 3.52.

In the case of `Nc1ncnc2c1c([N+](=O)[O-])cn2[C@@H]1C=C(CO)[C@@H](O)[C@H]1O`, the pEC50 in data set [3] is less than 5.00. For the same molecule, the pIC50 in data set [4] was less than 3.52. This molecule also returned an Activity in data set [5] of 101.5%.

For `Nc1ccn([C@@H]2CS[C@H](CO)O2)c(=O)n1` [LAMIVUDINE], the pEC50 in data set [9] was less than 4.00; in data set [10], 5.11; in data set [11], 6.70; in [3], 7.32; in data set [12], 6.52; in data set [13], 5.00. For the same molecule, the pEC50 in data set [14] was less than 4.00; in data set [15], 5.89; in data set [16], less than 4.00; in [17] it was 5.80; in [18], 5.74; in data set [19], 5.80. For the same molecule, the pEC50 in data set [20] is 6.82; in data set [21], 5.82. Moreover, the pIC50 in data set [4] is less than 2.70.

`C#Cc1cn([C@@H]2C=C(CO)[C@@H](O)[C@H]2O)c2ncnc(N)c12`: the pEC50 is 6.49 in [3], 4.70 in data set [8] and 5.74 in data set [20]. Moreover, the pIC50 in [7] was 4.31; in [4] it was less than 3.52.

For `Nc1ncnc2c1c(I)cn2[C@@H]1C=C(CO)[C@@H](O)[C@H]1O`, the pEC50 is 6.37 in [3], 5.68 in data set [8] and 5.80 in [20]. The pIC50 in data set [7] is 4.82; in [4], less than 3.52.

In data set [7], `C[C@@]1(O)[C@H](O)[C@@H](CO)O[C@H]1n1cnc2c(N)ncnc21` had a pIC50 of less than 5.00. Besides, the pEC50 in data set [8] is 6.82. Moreover, the Ratio in data set [22] is greater than 66.7.

As for `Nc1ncnc2c1ncn2CCOCP(=O)(O)O` [ADEFOVIR], the negative logarithm of the EC50 (pEC50) is 5.11 in data set [10]; 5.89 in data set [15]; 5.80 in [17]; 5.74 in data set [18]; 5.80 in data set [19]; 5.82 in [21].

Turning to `Nc1ncnc2c1c(Cl)cn2[C@@H]1C=C(CO)[C@@H](O)[C@H]1O`, the pEC50 in data set [3] is less than 5.00; in data set [8], 4.83. Further, the pIC50 in data set [7] is 4.30; in data set [4] it was less than 3.52.

On to `C=Cc1cn([C@@H]2C=C(CO)[C@@H](O)[C@H]2O)c2ncnc(N)c12`, for which the negative logarithm of the EC50 (pEC50) in [3] is 5.48; in data set [20], 5.00. Moreover, the negative logarithm of the IC50 (pIC50) in data set [4] was less than 3.52. The Activity was determined as 99.7% in data set [5] and 49.2% in data set [6].
